For data set [1], the target named is High affinity nerve growth factor receptor (Homo sapiens) (UniProt P04629). As to the kind of experiment: Inhibition of NTRK1 at 10 uM.
For data set [2], the target named is Leucine-rich repeat serine/threonine-protein kinase 2 (Homo sapiens) (UniProt Q5S007). As to the kind of experiment: Inhibition of LRKK2 at 10 uM.
Data set [3] addresses T1, Phosphatidylinositol 4,5-bisphosphate 3-kinase catalytic subunit delta isoform (Homo sapiens, UniProt O00329).
T1 sequence (O00329 whole entry): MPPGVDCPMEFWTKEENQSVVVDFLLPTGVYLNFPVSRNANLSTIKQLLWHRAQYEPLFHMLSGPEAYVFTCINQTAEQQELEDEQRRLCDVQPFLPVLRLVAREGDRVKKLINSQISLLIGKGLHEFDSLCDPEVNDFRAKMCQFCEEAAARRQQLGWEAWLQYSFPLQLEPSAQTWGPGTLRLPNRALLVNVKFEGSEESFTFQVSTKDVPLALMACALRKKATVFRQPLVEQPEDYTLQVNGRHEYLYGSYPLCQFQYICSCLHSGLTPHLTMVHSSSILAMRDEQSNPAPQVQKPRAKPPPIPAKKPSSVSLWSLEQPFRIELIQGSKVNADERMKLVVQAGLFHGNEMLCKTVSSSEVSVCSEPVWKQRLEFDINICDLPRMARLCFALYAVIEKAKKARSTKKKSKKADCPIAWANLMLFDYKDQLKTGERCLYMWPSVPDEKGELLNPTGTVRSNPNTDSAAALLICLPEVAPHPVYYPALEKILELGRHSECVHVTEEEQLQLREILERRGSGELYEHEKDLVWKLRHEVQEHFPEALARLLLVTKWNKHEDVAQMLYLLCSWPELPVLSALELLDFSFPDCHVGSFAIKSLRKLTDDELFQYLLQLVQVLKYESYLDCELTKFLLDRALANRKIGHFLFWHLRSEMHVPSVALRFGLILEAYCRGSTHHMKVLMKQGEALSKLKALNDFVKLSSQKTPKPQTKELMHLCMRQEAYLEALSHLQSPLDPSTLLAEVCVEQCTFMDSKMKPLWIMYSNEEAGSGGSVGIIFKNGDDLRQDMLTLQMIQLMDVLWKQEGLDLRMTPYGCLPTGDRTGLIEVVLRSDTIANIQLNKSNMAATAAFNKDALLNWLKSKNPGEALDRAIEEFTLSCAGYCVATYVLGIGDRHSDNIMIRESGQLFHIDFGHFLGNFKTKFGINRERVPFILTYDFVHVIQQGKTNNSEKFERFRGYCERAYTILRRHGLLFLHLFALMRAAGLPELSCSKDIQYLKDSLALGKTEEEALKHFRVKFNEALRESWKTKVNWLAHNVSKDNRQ
The data set can be described thus: Inhibition of PI3Kdelta. Particulars: read-out: I50.

In data set [4] the test system is Receptor-type tyrosine-protein kinase FLT3 (Homo sapiens), P36888 [D835Y]. As to the kind of experiment: Inhibition of FLT3 D835Y mutant at 10 uM.
Data set [5] relates to Proto-oncogene tyrosine-protein kinase receptor Ret (Homo sapiens), P07949 [Y791F]. As to the kind of experiment: Inhibition of RET Y791F mutant at 10 uM.
Data set [6] addresses Cyclin-dependent kinase 5/CDK5 activator 1 (Homo sapiens) (UniProt Q00535+Q15078). As to the kind of experiment: Inhibition of CDK5/P25 at 10 uM. The format is protein-complex assay.
Data set [7] deals with BDNF/NT-3 growth factors receptor (Homo sapiens) (UniProt Q16620). The data set can be described thus: Inhibition of NTRK2 at 10 uM.
Data set [8] addresses Mitogen-activated protein kinase 9 (Homo sapiens) (UniProt P45984). The data set can be described thus: Inhibition of JNK2 at 10 uM.
Data set [9] relates to Plasma. The data set can be described thus: Metabolic stability in rat plasma assessed as compound remaining at 1 uM after 60 mins by Lc/Ms method. The format is ADME, cell-free. Particulars: 1 h. Put shortly: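 Compound at 1 µM (2.5% DMSO final) in fresh rat plasma at 37 °C. Stopped at 0, 30 and 60 min with two volumes methanol plus internal standard, then LC-MS. Percent parent remaining relative to 0 min, from peak area ratios to internal standard. Duplicate runs, with a plasma-labile positive control.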

The target in data set [10] is Tyrosine-protein kinase ABL1 (Homo sapiens) (UniProt P00519). As to the kind of experiment: Inhibition of ABL1 […] mutant at 10 uM.
Chain of Tyrosine-protein kinase ABL1 (Homo sapiens) (P00519 whole entry): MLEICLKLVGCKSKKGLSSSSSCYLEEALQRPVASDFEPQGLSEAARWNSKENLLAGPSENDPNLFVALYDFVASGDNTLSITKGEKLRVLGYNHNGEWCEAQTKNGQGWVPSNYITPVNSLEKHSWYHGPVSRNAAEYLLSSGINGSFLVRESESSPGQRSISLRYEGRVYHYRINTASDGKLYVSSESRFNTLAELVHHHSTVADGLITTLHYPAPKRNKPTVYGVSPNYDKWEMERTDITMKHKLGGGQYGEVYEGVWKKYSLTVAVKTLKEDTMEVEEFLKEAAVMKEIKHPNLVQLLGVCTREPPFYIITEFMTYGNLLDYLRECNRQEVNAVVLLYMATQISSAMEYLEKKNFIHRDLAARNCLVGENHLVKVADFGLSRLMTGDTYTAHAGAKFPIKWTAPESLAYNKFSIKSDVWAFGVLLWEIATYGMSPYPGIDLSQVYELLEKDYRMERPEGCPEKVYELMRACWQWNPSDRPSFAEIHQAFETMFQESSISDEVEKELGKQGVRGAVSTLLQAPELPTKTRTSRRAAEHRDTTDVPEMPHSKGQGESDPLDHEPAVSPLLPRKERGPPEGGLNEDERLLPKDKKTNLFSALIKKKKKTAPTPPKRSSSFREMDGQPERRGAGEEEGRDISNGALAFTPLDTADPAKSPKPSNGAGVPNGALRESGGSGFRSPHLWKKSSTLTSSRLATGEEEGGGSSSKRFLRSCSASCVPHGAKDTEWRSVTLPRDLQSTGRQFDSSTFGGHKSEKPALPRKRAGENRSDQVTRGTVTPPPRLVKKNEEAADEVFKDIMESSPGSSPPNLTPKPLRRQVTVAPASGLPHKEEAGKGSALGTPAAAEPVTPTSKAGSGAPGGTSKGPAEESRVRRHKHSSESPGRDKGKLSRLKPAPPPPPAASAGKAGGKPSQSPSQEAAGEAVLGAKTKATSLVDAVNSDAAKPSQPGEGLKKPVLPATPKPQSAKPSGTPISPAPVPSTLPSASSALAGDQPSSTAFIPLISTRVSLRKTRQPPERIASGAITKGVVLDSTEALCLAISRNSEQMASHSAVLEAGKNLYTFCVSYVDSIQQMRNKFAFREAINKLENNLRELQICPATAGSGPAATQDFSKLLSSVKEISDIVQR

Where only a bound is given, the exact number is not on record here.

Chain of High affinity nerve growth factor receptor (Homo sapiens) (P04629 33-796 limits assumed): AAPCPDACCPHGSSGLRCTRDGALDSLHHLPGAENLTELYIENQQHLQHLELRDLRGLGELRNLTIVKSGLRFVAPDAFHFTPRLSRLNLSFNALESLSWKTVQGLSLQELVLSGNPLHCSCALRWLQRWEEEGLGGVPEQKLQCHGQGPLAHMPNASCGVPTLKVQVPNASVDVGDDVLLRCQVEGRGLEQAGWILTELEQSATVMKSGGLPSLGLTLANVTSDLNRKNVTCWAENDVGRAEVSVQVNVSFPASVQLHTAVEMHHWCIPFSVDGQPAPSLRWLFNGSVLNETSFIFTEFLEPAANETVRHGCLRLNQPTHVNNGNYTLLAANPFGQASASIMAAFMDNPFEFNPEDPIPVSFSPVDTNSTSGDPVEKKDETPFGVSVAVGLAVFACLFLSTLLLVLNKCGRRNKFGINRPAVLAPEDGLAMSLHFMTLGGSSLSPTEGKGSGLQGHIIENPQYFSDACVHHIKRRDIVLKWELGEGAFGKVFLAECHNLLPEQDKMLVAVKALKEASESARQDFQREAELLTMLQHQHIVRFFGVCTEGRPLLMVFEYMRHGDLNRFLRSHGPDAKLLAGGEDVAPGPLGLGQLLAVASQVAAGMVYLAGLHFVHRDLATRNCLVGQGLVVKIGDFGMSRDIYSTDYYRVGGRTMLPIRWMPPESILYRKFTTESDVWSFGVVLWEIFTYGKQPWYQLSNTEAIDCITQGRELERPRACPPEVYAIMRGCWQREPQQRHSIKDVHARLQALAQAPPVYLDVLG
Chain of Leucine-rich repeat serine/threonine-protein kinase 2 (Homo sapiens) (Q5S007 whole entry, canonical isoform): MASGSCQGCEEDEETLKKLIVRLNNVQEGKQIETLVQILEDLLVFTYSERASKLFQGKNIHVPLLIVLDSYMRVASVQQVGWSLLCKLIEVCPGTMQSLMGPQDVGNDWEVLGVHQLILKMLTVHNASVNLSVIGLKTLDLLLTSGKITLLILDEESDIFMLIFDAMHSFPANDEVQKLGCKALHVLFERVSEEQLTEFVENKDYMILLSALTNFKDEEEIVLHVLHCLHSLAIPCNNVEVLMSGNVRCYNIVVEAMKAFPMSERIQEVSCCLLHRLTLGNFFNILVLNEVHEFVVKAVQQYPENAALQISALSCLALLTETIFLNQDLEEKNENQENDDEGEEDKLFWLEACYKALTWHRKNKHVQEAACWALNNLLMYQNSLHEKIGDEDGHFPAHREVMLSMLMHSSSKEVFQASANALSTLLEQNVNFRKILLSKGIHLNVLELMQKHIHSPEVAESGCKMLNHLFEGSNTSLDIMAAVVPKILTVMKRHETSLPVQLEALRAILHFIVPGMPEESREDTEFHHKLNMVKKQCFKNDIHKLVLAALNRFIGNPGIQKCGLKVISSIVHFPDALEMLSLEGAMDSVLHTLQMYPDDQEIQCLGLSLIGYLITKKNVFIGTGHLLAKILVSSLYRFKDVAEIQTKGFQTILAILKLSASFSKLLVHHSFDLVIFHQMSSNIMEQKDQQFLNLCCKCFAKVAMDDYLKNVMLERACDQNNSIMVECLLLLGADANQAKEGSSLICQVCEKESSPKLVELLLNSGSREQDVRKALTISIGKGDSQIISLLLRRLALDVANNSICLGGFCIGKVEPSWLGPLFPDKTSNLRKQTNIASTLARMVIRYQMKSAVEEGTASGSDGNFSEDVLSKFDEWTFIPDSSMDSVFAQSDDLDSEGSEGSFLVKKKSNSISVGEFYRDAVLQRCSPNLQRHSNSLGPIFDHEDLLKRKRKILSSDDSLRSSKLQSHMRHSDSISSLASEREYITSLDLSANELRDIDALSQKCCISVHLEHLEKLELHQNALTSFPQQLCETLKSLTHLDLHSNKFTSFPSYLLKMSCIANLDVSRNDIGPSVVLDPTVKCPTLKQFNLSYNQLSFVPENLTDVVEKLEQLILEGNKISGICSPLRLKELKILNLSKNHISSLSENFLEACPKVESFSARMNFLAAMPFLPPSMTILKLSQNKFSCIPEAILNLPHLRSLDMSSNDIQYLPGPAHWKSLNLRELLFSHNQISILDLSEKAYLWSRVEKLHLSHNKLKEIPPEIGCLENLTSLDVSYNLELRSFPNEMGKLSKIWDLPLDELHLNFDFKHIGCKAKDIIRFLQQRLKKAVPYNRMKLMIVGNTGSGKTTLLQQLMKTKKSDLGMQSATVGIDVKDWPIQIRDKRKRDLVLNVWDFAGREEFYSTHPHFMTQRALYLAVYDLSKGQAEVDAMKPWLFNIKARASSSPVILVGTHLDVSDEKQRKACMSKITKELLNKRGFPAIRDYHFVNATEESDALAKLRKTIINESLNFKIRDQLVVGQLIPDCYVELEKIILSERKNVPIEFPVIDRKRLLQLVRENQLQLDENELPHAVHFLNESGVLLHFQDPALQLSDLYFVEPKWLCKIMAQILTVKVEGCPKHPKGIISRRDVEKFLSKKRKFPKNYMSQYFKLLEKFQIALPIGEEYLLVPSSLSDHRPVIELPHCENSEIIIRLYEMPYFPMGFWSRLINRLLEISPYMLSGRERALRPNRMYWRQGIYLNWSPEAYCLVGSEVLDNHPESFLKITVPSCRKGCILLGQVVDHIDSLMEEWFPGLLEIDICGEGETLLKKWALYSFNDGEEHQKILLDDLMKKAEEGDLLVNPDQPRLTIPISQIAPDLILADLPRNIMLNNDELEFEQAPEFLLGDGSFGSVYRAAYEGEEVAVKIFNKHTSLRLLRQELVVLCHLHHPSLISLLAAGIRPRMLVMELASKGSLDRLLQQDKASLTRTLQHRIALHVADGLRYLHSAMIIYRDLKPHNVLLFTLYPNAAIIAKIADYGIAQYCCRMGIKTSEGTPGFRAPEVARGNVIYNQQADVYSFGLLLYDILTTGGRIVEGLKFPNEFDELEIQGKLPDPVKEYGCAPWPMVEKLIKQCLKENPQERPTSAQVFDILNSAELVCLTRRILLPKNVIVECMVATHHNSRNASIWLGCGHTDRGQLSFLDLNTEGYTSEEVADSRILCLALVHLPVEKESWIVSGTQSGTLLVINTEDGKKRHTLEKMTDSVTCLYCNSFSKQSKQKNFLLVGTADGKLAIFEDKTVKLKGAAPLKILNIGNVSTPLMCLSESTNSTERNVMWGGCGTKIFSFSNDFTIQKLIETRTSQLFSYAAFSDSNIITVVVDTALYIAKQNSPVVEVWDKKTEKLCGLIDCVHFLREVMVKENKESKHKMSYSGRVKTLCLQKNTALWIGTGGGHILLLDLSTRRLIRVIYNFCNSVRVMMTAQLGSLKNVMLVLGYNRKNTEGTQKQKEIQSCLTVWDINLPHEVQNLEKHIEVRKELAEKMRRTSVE
Chain of Mitogen-activated protein kinase 9 (Homo sapiens) (P45984 whole entry, looked up): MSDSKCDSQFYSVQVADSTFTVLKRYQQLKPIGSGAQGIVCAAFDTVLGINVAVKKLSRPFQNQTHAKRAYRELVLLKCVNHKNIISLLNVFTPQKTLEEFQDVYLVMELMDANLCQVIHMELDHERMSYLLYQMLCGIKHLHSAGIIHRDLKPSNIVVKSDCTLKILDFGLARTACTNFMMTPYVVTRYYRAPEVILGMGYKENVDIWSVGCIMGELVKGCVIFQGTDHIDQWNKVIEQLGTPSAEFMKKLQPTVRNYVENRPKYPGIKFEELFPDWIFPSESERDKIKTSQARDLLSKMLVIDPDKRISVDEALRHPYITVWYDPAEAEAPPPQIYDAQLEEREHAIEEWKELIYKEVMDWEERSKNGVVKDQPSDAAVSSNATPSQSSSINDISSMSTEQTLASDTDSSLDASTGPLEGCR

With `C(#Cc1n[nH]c2ccccc12)c1ccncc1`, the inhibition in data set [1], in data set [2], in data set [4], in data set [5], in [6] and in [7] was above 50% in each case. The inhibition in [8] and in [10] was above 50% each time. The IC50 in [3] was found to be 39 µM. In addition, the Stability in data set [9] is reported as 97%.

Values taken from ChEMBL document CHEMBL1629532, “Design, synthesis, and structure-activity relationships of 3-ethynyl-1H-indazoles as inhibitors of the phosphatidylinositol 3-kinase signaling pathway” (J Med Chem, 2010).
